{
  "source": "ChEMBL document CHEMBL1157965",
  "about": "“Mono-, Bi-, and triphenanthrenes from the tubers of Cremastra appendiculata” (J Nat Prod, 2006)",
  "format_in_all_cases": "functional, cell-based",
  "key": {"[1]": {"system": "BGC-823", "test": "Cytotoxicity against human BGC823 cells after 96 hrs by MTT assay", "details": "BGC-823, 96 h", "how_it_was_run": "(§1)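 Cells kept in RPMI 1640 with 10% FBS, 100 units/mL penicillin and 100 µg/mL streptomycin at 37 °C, humidified 5% CO2. Seeded at 1200 cells/well; compounds added after 24 h at five concentrations from DMSO stocks (0.1% DMSO final), three wells per concentration.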"}, "[2]": {"system": "HCT-8", "test": "Cytotoxicity against human HCT8 cells after 96 hrs by MTT assay", "details": "HCT-8, 96 h", "how_it_was_run": "as §1"}, "[3]": {"system": "A549", "test": "Cytotoxicity against human A549 cells after 96 hrs by MTT assay", "details": "A549, 96 h", "how_it_was_run": "as §1"}, "[4]": {"system": "A2780", "test": "Cytotoxicity against human A2780 cells after 96 hrs by MTT assay", "details": "A2780, 96 h", "how_it_was_run": "as §1"}, "[5]": {"system": "Bel-7402", "test": "Cytotoxicity against human Bel7402 cells after 96 hrs by MTT assay", "details": "Bel-7402, 96 h", "how_it_was_run": "as §1"}, "[6]": {"system": "MCF7", "test": "Cytotoxicity against human MCF7 cells after 96 hrs by MTT assay", "details": "MCF7, 96 h", "how_it_was_run": "as §1"}, "[7]": {"system": "WISH", "test": "Cytotoxicity against human WISH cells after 96 hrs by MTT assay", "how_it_was_run": "as §1"}},
  "data": [
    {"smiles": "COc1ccc2c(ccc3c(-c4c(O)ccc5c4ccc4c(-c6c(O)cc(OC)c7c6ccc6cc(O)ccc67)c(O)cc(OC)c45)c(O)cc(OC)c32)c1", "values": [
      {"measurement": "IC50", "setting": "[1]", "result": 8.4, "unit": "µM"},
      {"measurement": "IC50", "setting": "[2]", "result": 8, "unit": "µM"},
      {"measurement": "IC50", "setting": "[3]", "result": 11.6, "unit": "µM"},
      {"measurement": "IC50", "setting": "[4]", "result": 8.1, "unit": "µM"},
      {"measurement": "IC50", "setting": "[5]", "result": 8.2, "unit": "µM"},
      {"measurement": "IC50", "setting": "[6]", "result": 8.3, "unit": "µM"},
      {"measurement": "IC50", "setting": "[7]", "result": "> 15", "unit": "µM"}
    ]},
    {"smiles": "COc1ccc2c(ccc3cc(O)cc(OC)c32)c1", "values": [
      {"measurement": "IC50", "setting": "[1]", "result": "> 5", "unit": "µM"},
      {"measurement": "IC50", "setting": "[2]", "result": "> 5", "unit": "µM"},
      {"measurement": "IC50", "setting": "[3]", "result": "> 5", "unit": "µM"},
      {"measurement": "IC50", "setting": "[4]", "result": "> 5", "unit": "µM"},
      {"measurement": "IC50", "setting": "[5]", "result": "> 5", "unit": "µM"},
      {"measurement": "IC50", "setting": "[6]", "result": "> 5", "unit": "µM"},
      {"measurement": "IC50", "setting": "[7]", "result": "> 5", "unit": "µM"}
    ]},
    {"smiles": "COc1ccc2c(ccc3c(-c4c(O)cc(OC)c5c4ccc4cc(O)ccc45)c(O)cc(OC)c32)c1", "values": [
      {"measurement": "IC50", "setting": "[1]", "result": "> 10.2", "unit": "µM"},
      {"measurement": "IC50", "setting": "[2]", "result": "> 10.2", "unit": "µM"},
      {"measurement": "IC50", "setting": "[3]", "result": "> 10.2", "unit": "µM"},
      {"measurement": "IC50", "setting": "[4]", "result": "> 10.2", "unit": "µM"},
      {"measurement": "IC50", "setting": "[5]", "result": "> 10.2", "unit": "µM"},
      {"measurement": "IC50", "setting": "[6]", "result": "> 10.2", "unit": "µM"},
      {"measurement": "IC50", "setting": "[7]", "result": "> 10.2", "unit": "µM"}
    ]},
    {"smiles": "COC1=CC(=O)C(O)(CC(C)=O)c2ccc3cc(OC)ccc3c21", "note": "(stereo not drawn)", "values": [
      {"measurement": "IC50", "setting": "[1]", "result": "> 15.3", "unit": "µM"},
      {"measurement": "IC50", "setting": "[2]", "result": "> 15.3", "unit": "µM"},
      {"measurement": "IC50", "setting": "[3]", "result": "> 15.3", "unit": "µM"},
      {"measurement": "IC50", "setting": "[4]", "result": "> 15.3", "unit": "µM"},
      {"measurement": "IC50", "setting": "[5]", "result": "> 15.3", "unit": "µM"},
      {"measurement": "IC50", "setting": "[6]", "result": "> 15.3", "unit": "µM"},
      {"measurement": "IC50", "setting": "[7]", "result": "> 15.3", "unit": "µM"}
    ]},
    {"smiles": "COc1ccc2c(ccc3c(-c4c(O)cc(OC)c5c4ccc4cc(OC)ccc45)c(O)cc(OC)c32)c1", "values": [
      {"measurement": "IC50", "setting": "[1]", "result": 9.5, "unit": "µM"},
      {"measurement": "IC50", "setting": "[2]", "result": 10.7, "unit": "µM"},
      {"measurement": "IC50", "setting": "[3]", "result": 11.6, "unit": "µM"},
      {"measurement": "IC50", "setting": "[4]", "result": 11, "unit": "µM"},
      {"measurement": "IC50", "setting": "[5]", "result": 11.1, "unit": "µM"},
      {"measurement": "IC50", "setting": "[6]", "result": 11.9, "unit": "µM"},
      {"measurement": "IC50", "setting": "[7]", "result": 5, "unit": "µM"}
    ]},
    {"smiles": "COC1=CC(=O)C(O)(CC(C)=O)c2ccc3cc(O)ccc3c21", "note": "(stereo not drawn)", "values": [
      {"measurement": "IC50", "setting": "[1]", "result": "> 16", "unit": "µM"},
      {"measurement": "IC50", "setting": "[2]", "result": "> 16", "unit": "µM"},
      {"measurement": "IC50", "setting": "[3]", "result": "> 16", "unit": "µM"},
      {"measurement": "IC50", "setting": "[4]", "result": "> 16", "unit": "µM"},
      {"measurement": "IC50", "setting": "[5]", "result": "> 16", "unit": "µM"},
      {"measurement": "IC50", "setting": "[6]", "result": "> 16", "unit": "µM"},
      {"measurement": "IC50", "setting": "[7]", "result": "> 16", "unit": "µM"}
    ]},
    {"smiles": "COc1cc(O)c(-c2c(O)cc(OC)c3c2ccc2cc(O)ccc23)c2ccc3cc(O)ccc3c12", "note": "[CIRRHOPETALANTHIN]", "values": [
      {"measurement": "IC50", "setting": "[1]", "result": 10.5, "unit": "µM"},
      {"measurement": "IC50", "setting": "[2]", "result": 11.2, "unit": "µM"},
      {"measurement": "IC50", "setting": "[3]", "result": 17.8, "unit": "µM"},
      {"measurement": "IC50", "setting": "[4]", "result": 13.2, "unit": "µM"},
      {"measurement": "IC50", "setting": "[5]", "result": 8.4, "unit": "µM"},
      {"measurement": "IC50", "setting": "[6]", "result": 12.5, "unit": "µM"},
      {"measurement": "IC50", "setting": "[7]", "result": "> 22.7", "unit": "µM"}
    ]},
    {"smiles": "COc1cc(O)cc2ccc3cc(O)ccc3c12", "note": "[FLAVANTHRININ]", "values": [
      {"measurement": "IC50", "setting": "[1]", "result": "> 20.8", "unit": "µM"},
      {"measurement": "IC50", "setting": "[2]", "result": "> 20.8", "unit": "µM"},
      {"measurement": "IC50", "setting": "[3]", "result": "> 20.8", "unit": "µM"},
      {"measurement": "IC50", "setting": "[4]", "result": "> 20.8", "unit": "µM"},
      {"measurement": "IC50", "setting": "[5]", "result": "> 20.8", "unit": "µM"},
      {"measurement": "IC50", "setting": "[6]", "result": "> 20.8", "unit": "µM"},
      {"measurement": "IC50", "setting": "[7]", "result": "> 20.8", "unit": "µM"}
    ]},
    {"smiles": "CC[C@@]1(O)C(=O)OCc2c1cc1n(c2=O)Cc2cc3c(CN(C)C)c(O)ccc3nc2-1", "note": "[TOPOTECAN]", "values": [
      {"measurement": "IC50", "setting": "[1]", "result": 4.4, "unit": "µM"},
      {"measurement": "IC50", "setting": "[2]", "result": 1.5, "unit": "µM"},
      {"measurement": "IC50", "setting": "[3]", "result": 3.3, "unit": "µM"},
      {"measurement": "IC50", "setting": "[4]", "result": 1.1, "unit": "µM"},
      {"measurement": "IC50", "setting": "[5]", "result": 1.2, "unit": "µM"},
      {"measurement": "IC50", "setting": "[6]", "result": 1.9, "unit": "µM"},
      {"measurement": "IC50", "setting": "[7]", "result": 1.3, "unit": "µM"}
    ]}
  ]
}
